Assay results as given in PubChem BioAssay AID624316 (Broad Institute, 2012).
Several values for one entry are separate records, joined by “and”; a condition that tells them apart may be missing. Identical values can stand only once. Activity calls are given as the source filed them.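 The calls were made as follows: active = compounds lowering reporter light with a fitted AC50 at or below twice their top valid dose; inconclusive = flat partial inhibition or an unreliable curve fit; inactive = the rest.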

Tested on: SK-MEL-5 TRPM1 promoter luciferase reporter, 24 h
Assay: TRPM1 promoter luciferase signal reduction, dose response, MITF inhibitor project, cell-based, SK-MEL-5, dry powder samples, set 4 (AID 624316)
Procedure, shortened: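 incubation = compound added 24 h post-plating, 24 h exposure at 37 °C | test system = SK-MEL-5 melanoma line stably carrying TRPM1 promoter–luciferase reporter | medium = phenol-red-free DMEM, 10% FBS | dosing = compounds pinned into wells as DMSO solutions | technique = luciferase luminescence with SteadyGlo, 5 min room temperature | benchmarks = parthenolide as positive control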

## COc1ccc(C2=C(NC(=O)c3cccc(OC)c3)C(=O)c3ccccc3C2=O)cc1
  AC50: 11.4 µM

## CCN1CCN(C2=C(NS(=O)(=O)c3cccs3)C(=O)c3ccccc3C2=O)CC1
  AC50: 1.73 µM

## CC(=O)N(C)C1=C(N2CCN(C)CC2)C(=O)c2ccccc2C1=O
  AC50: 0.372 µM

## COc1ccc(C(=O)NC2=C(c3ccc(OC)cc3)C(=O)c3ccccc3C2=O)cc1
  AC50: 8.59 µM

## CCN1CCN(C2=C(N(C)C(C)=O)C(=O)c3ccccc3C2=O)CC1
  AC50: 0.367 µM

## C=CCNC1=C(Nc2ccccc2)C(=O)c2ccccc2C1=O
  AC50: 12.4 µM

## O=C1C(NS(=O)(=O)c2ccc(Br)cc2)=C(N2CCSCC2)C(=O)c2ccccc21
  AC50: 9.91 µM

## O=C(NC1=C(c2ccccc2)C(=O)c2ccccc2C1=O)c1ccc(Br)cc1
  AC50: 12.3 µM

## NC1=C(NC(=O)c2ccccc2)C(=O)c2ccccc2C1=O
  AC50: 4.37 µM

## C=CCNC1=C(N2CCSCC2)C(=O)c2ccccc2C1=O
  AC50: 2.81 µM

## O=C(NC1=C(N2CCOCC2)C(=O)c2ccccc2C1=O)c1ccc(Br)cc1
  AC50: 11.3 µM

## Cc1nc2ccccc2n1/N=C/c1ccc([N+](=O)[O-])s1
  AC50: 1.86 µM

## O=C(NC1=C(c2ccc(OC(F)(F)F)cc2)C(=O)c2ccccc2C1=O)c1ccccc1F
  AC50: 17.1 µM

## CC(=O)NC1=C(c2ccc(Oc3ccccc3)cc2)C(=O)c2ccccc2C1=O
  AC50: 14.8 µM

## C=CCNC1=C(NCCCN2CCOCC2)C(=O)c2ccccc2C1=O
  AC50: 7.39 µM

## O=C(NC1=C(N2CCCCC2)C(=O)c2ccccc2C1=O)c1ccccc1
  AC50: 25.6 µM

## O=C(NC1=C(c2ccccc2)C(=O)c2ccccc2C1=O)c1ccccc1
  AC50: 6.77 µM

## C=CCNC1=C(N2CCN(C)CC2)C(=O)c2ccccc2C1=O
  AC50: 3.74 µM

## CC(=O)N(C)C1=C(N2CCOCC2)C(=O)c2ccccc2C1=O
  AC50: 1.89 µM

## O=C(NC1=C(N2CCSCC2)C(=O)c2ccccc2C1=O)c1ccc(Br)cc1
  AC50: 8.75 µM

## O=C1C(Nc2ccccc2)=C(N2CCOCC2)C(=O)c2ccccc21
  AC50: 5.81 µM and 4.63 µM

## CCN1CCN(C2=C(NC(=O)c3ccc(Br)cc3)C(=O)c3ccccc3C2=O)CC1
  AC50: 0.566 µM

## COc1ccc(C2=C(NC(=O)c3ccc4ccccc4c3)C(=O)c3ccccc3C2=O)cc1
  AC50: > 70 µM (inactive)

## CN1CCN(C2=C(NC(=O)c3ccc(Br)cc3)C(=O)c3ccccc3C2=O)CC1
  AC50: 0.921 µM

## C=C1C(=O)OC2C1CC/C(C)=C\CCC1(C)OC21 (configuration not stated)
  AC50: 4.91 µM

## O=C1C(Nc2ccccc2)=C(N2CCCCC2)C(=O)c2ccccc21
  AC50: 2.78 µM

## C[C@@H](NC1=C(Nc2ccccc2)C(=O)c2ccccc2C1=O)c1ccccc1
  AC50: 9.76 µM

## COc1ccc(C2=C(NC(=O)c3ccccc3Cl)C(=O)c3ccccc3C2=O)cc1
  AC50: 6.21 µM

## CN1CCN(C2=C(NC(=O)c3ccccc3)C(=O)c3ccccc3C2=O)CC1
  AC50: 0.508 µM

## O=C1C(NS(=O)(=O)c2ccc(Br)cc2)=C(c2ccccc2)C(=O)c2ccccc21
  AC50: 24 µM

## CCN(CC)CCCCNC1=C(Nc2ccccc2)C(=O)c2ccccc2C1=O
  AC50: 2.87 µM

## CC(=O)N(C)C1=C(N2CCCCC2)C(=O)c2ccccc2C1=O
  AC50: 0.7 µM

## CN1CCN(C2=C(NS(=O)(=O)c3ccccc3)C(=O)c3ccccc3C2=O)CC1
  AC50: 0.614 µM

## O=C1C(Nc2ccccc2)=C(N2CCN(c3ccccc3)CC2)C(=O)c2ccccc21
  AC50: 8.06 µM

## O=C1C(NS(=O)(=O)c2ccc(Br)s2)=C(N2CCSCC2)C(=O)c2ccccc21
  AC50: 20.5 µM

## COc1ccc(C2=C(NC(=O)c3ccc(OC)cc3-c3cccc(OC)c3)C(=O)c3ccccc3C2=O)cc1
  AC50: > 70 µM (inactive)

## C=CCNC1=C(NCCN(CC)CC)C(=O)c2ccccc2C1=O
  AC50: 1.75 µM

## NC1=C(c2ccccc2)C(=O)c2ccccc2C1=O
  AC50: 7.61 µM

## O=C1C(NS(=O)(=O)c2ccc(Br)cc2)=C(N2CCN(c3ccccc3)CC2)C(=O)c2ccccc21
  AC50: 17.1 µM

## Cc1ccc(C(=O)NC2=C(c3ccccc3)C(=O)c3ccccc3C2=O)o1
  AC50: 4.8 µM

## O=C(NC1=C(c2ccc(OC(F)(F)F)cc2)C(=O)c2ccccc2C1=O)c1ccccc1
  AC50: 32 µM

## CN1CCN(C2=C(Nc3ccccc3)C(=O)c3ccccc3C2=O)CC1
  AC50: 4.78 µM

## O=C1C(NS(=O)(=O)c2cccs2)=C(N2CCCCC2)C(=O)c2ccccc21
  AC50: 21.7 µM

## COc1ccc(C2=C(NC(=O)c3cccc(Cl)c3)C(=O)c3ccccc3C2=O)cc1
  AC50: 19.9 µM

## O=C(NC1=C(c2ccc(Oc3ccccc3)cc2)C(=O)c2ccccc2C1=O)c1ccccc1
  AC50: > 70 µM (inactive)

## COc1ccc(C2=C(N)C(=O)c3ccccc3C2=O)cc1
  AC50: 25.1 µM

## O=C1C(Nc2ccccc2)=C(NS(=O)(=O)c2ccccc2[N+](=O)[O-])C(=O)c2ccccc21
  AC50: 29 µM

## O=C1C(NCCCN2CCOCC2)=C(Nc2ccccc2)C(=O)c2ccccc21
  AC50: 4.03 µM

## O=C(NC1=C(c2ccc(OC(F)(F)F)cc2)C(=O)c2ccccc2C1=O)c1ccco1
  AC50: 21 µM

## COc1cccc(C2=C(NC(=O)c3ccccc3)C(=O)c3ccccc3C2=O)c1
  AC50: 13.9 µM

## COc1ccc(C2=C(NC(=O)c3ccccc3OC)C(=O)c3ccccc3C2=O)cc1
  AC50: 15.7 µM

## COc1ccc(C2=C(NC(=O)c3ccc(Cl)cc3)C(=O)c3ccccc3C2=O)cc1
  AC50: 16.4 µM
